Measured values published in ChEMBL document CHEMBL2311498, “Sulfonylureas have antifungal activity and are potent inhibitors of Candida albicans acetohydroxyacid synthase” (J Med Chem, 2013).
In brackets after ≈: the same amount, converted by molar mass. Activity calls are given as the source filed them. No cut-off for these calls is given here.

Legend:
[1] = Inhibition of Candida albicans acetohydroxyacid synthase catalytic domain expressed in Escherichia coli by colorimetric method
How it was run: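 Catalytic subunit, His6-tagged, expressed in E. coli Rosetta and purified on Ni affinity resin with FAD present. Single-point colorimetric assay in 250 mM potassium phosphate pH 6.4 with 50 mM pyruvate, 10 mM MgCl2, 1 mM ThDP and 10 μM FAD, 30 °C for 30 min. Acid decarboxylation to acetoin, creatine/α-naphthol colour read at A525. Duplicates at 10–12 inhibitor levels, Ki from nonlinear fit, tight-binding equation where needed.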

Candida albicans [2] = assay: Antifungal activity against Candida albicans after 72 hrs by broth microdilution method; format: functional
Saccharomyces cerevisiae = assay: Antifungal activity against Saccharomyces cerevisiae after 72 hrs by broth microdilution assay; format: functional
How it was run: (§1)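 Broth microdilution in YNB supplemented with 0.5% glucose and 100 mM ammonium sulfate, with compounds serially diluted from DMSO solutions. Inoculum came from single colonies of 48 h plates suspended in water, adjusted by 530 nm turbidity to 1 × 10^6 to 5 × 10^6 CFU/mL, then diluted to about 10^4 CFU/mL. Incubated at 35 °C with visual readings at 24, 48 and 72 h. MIC50/90 is the concentration giving 50%/90% growth inhibition; MIC50 is the mean of three measurements.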

Candida albicans [3] = assay: Antifungal activity against Candida albicans after 72 hrs by disk diffusion method; format: functional
How it was run: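 Screened by disk diffusion: 10 μL of compound in DMSO applied to a disk on plates inoculated with yeast. Plates were incubated at 35 °C, and inhibition-zone diameters were measured at 24, 48 and 72 h against a DMSO control disk.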

[4] = Toxicity in po dosed rat; format: organism-based; settings: in vivo
[5] = Toxicity in id dosed rabbit; format: organism-based, Oryctolagus cuniculus; settings: in vivo
Candida albicans [6] = assay: Antifungal activity against Candida albicans after 24 hrs by broth microdilution assay; format: functional; how it was run: as §1

Question: What does the source list for COc1cc(Cl)nc(NC(=O)NS(=O)(=O)c2ccccc2C(=O)OCCO)n1?
Answer: Ki ([1]; read-out: Ki): 0.065 µM; MIC50 (Candida albicans [2]): > 25 µM; MIC90 (Candida albicans [2]): > 25 µM

Question: For COc1cc(Br)nc(NC(=O)NS(=O)(=O)c2ccccc2C(=O)OCCI)n1, which Ki ([1]; read-out: Ki) is on record?
Answer: 0.27 µM

Question: And the MIC50 (Candida albicans [2])?
Answer: > 25 µM

Question: What about the MIC90 (Candida albicans [2]) of the same compound?
Answer: > 25 µM

Question: Which results are given for COc1nc(C)nc(NC(=O)NS(=O)(=O)c2ccccc2Cl)n1 [CHLORSULFURON]?
Answer: Ki ([1]; read-out: Ki): 0.434 µM; MIC50 (Candida albicans [2]): 156 µM (≈ 55.8 µg/mL); MIC50 (Saccharomyces cerevisiae): 117 µM (≈ 41.9 µg/mL)

Question: With COc1cc(I)nc(NC(=O)NS(=O)(=O)c2ccccc2C(=O)OCCI)n1 as the compound, how does the Ki ([1]; read-out: Ki) read?
Answer: 0.093 µM

Question: What about the MIC50 (Candida albicans [2]) of the same compound?
Answer: 12 µM (≈ 7.59 µg/mL)

Question: And the MIC90 (Candida albicans [2])?
Answer: 25 µM (≈ 15.8 µg/mL)

Question: For COC(=O)c1ccccc1S(=O)(=O)NC(=O)N(C)c1nc(C)nc(OC)n1 [TRIBENURON METHYL], which Ki ([1]; read-out: Ki) is on record?
Answer: 1.64 µM

Question: And the MIC50 (Candida albicans [2])?
Answer: inactive

Question: And the MIC50 (Saccharomyces cerevisiae)?
Answer: inactive

Question: With COc1cc(Br)nc(NC(=O)NS(=O)(=O)c2ccccc2C(=O)OCCO)n1 as the compound, how does the Ki ([1]; read-out: Ki) read?
Answer: 0.027 µM

Question: And the MIC50 (Candida albicans [2])?
Answer: > 25 µM

Question: What about the MIC90 (Candida albicans [2]) of the same compound?
Answer: > 25 µM

Question: With COC(=O)c1ccccc1S(=O)(=O)NC(=O)Nc1nc(C)cc(C)n1 [SULFOMETURON METHYL] as the compound, how does the Ki ([1]; read-out: Ki) read?
Answer: 0.634 µM

Question: What about the MIC50 (Candida albicans [2]) of the same compound?
Answer: inactive

Question: What about the MIC50 (Saccharomyces cerevisiae) of the same compound?
Answer: 19.5 µM (≈ 7.11 µg/mL)

Question: Which Ki ([1]; read-out: Ki) does the source give for COc1cc(Br)nc(NC(=O)NS(=O)(=O)c2ccccc2C(=O)OCCO[Si](C)(C)C(C)(C)C)n1 here?
Answer: 0.0498 µM

Question: What about the MIC50 (Candida albicans [2]) of the same compound?
Answer: > 25 µM

Question: What about the MIC90 (Candida albicans [2]) of the same compound?
Answer: > 25 µM

Question: With COc1cc(Br)nc(NC(=O)NS(=O)(=O)c2ccccc2C(=O)OCCBr)n1 as the compound, how does the Ki ([1]; read-out: Ki) read?
Answer: 0.065 µM

Question: And the MIC50 (Candida albicans [2])?
Answer: > 25 µM

Question: What about the MIC90 (Candida albicans [2]) of the same compound?
Answer: > 25 µM

Question: With COc1cc(I)nc(NC(=O)NS(=O)(=O)c2ccccc2C(=O)OCCBr)n1 as the compound, how does the Ki ([1]; read-out: Ki) read?
Answer: 0.026 µM

Question: What about the MIC50 (Candida albicans [2]) of the same compound?
Answer: 12 µM (≈ 7.02 µg/mL)

Question: And the MIC90 (Candida albicans [2])?
Answer: > 25 µM

Question: Which results are given for COc1cc(Br)nc(NC(=O)NS(=O)(=O)c2ccccc2C(=O)OCCCl)n1?
Answer: MIC50 (Candida albicans [2]): 15 µM (≈ 7.41 µg/mL); MIC90 (Candida albicans [2]): > 25 µM

Question: Which results are given for COc1cc(Cl)nc(NC(=O)NS(=O)(=O)c2ccccc2C(=O)OCCBr)n1?
Answer: Ki ([1]; read-out: Ki): 0.257 µM; MIC50 (Candida albicans [2]): > 25 µM; MIC90 (Candida albicans [2]): > 25 µM

Question: What does the source list for CCOC(=O)c1cnn(C)c1S(=O)(=O)NC(=O)Nc1nc(OC)cc(OC)n1 [PYRAZOSULFURON ETHYL]?
Answer: Ki ([1]; read-out: Ki): 0.066 µM; MIC50 (Candida albicans [2]): 62 µM (≈ 25.7 µg/mL); MIC50 (Saccharomyces cerevisiae): 41.7 µM (≈ 17.3 µg/mL)

Question: What does the source list for COC(=O)c1ccccc1S(=O)(=O)NC(=O)Nc1nc(I)cc(OC)n1?
Answer: Ki ([1]; read-out: Ki): 0.0039 µM; MIC50 (Candida albicans [2]): 1 µM (≈ 0.492 µg/mL); MIC90 (Candida albicans [2]): 3.13 µM (≈ 1.54 µg/mL)

Question: Which Ki ([1]; read-out: Ki) does the source give for COC(=O)c1ccccc1S(=O)(=O)NC(=O)Nc1nc(Cl)cc(OC)n1 here?
Answer: 0.0071 µM

Question: What about the MIC50 (Candida albicans [2]) of the same compound?
Answer: 3 µM (≈ 1.2 µg/mL)

Question: What about the MIC90 (Candida albicans [2]) of the same compound?
Answer: 6.25 µM (≈ 2.51 µg/mL)

Question: Which Ki ([1]; read-out: Ki) does the source give for COC(=O)c1ccccc1S(=O)(=O)NC(=O)Nc1nc(Br)cc(OC)n1 here?
Answer: 0.0038 µM

Question: And the MIC50 (Candida albicans [2])?
Answer: 1 µM (≈ 0.445 µg/mL)

Question: What about the MIC90 (Candida albicans [2]) of the same compound?
Answer: 6.25 µM (≈ 2.78 µg/mL)

Question: Which results are given for COc1cc(I)nc(NC(=O)NS(=O)(=O)c2ccccc2C(=O)OCCCl)n1?
Answer: Ki ([1]; read-out: Ki): 0.0133 µM; MIC50 (Candida albicans [2]): 4 µM (≈ 2.16 µg/mL); MIC90 (Candida albicans [2]): 12.7 µM (≈ 6.87 µg/mL)

Question: For CCOC(=O)c1ccccc1S(=O)(=O)NC(=O)Nc1nc(I)cc(OC)n1, which Ki ([1]; read-out: Ki) is on record?
Answer: 0.0038 µM

Question: What about the MIC50 (Candida albicans [2]) of the same compound?
Answer: 0.6 µM (≈ 0.304 µg/mL)

Question: What about the MIC90 (Candida albicans [2]) of the same compound?
Answer: 1.56 µM (≈ 0.79 µg/mL)

Question: What about the “diameter of the inhibition zone (DIZ)” value (Candida albicans [3]) of the same compound?
Answer: 35 mm

Question: Which Ki ([1]; read-out: Ki) does the source give for CCOC(=O)c1ccccc1S(=O)(=O)NC(=O)Nc1nc(Cl)cc(OC)n1 [CHLORIMURON ETHYL] here?
Answer: 0.007 µM

Question: What about the MIC50 (Candida albicans [2]) of the same compound?
Answer: 2 µM (≈ 0.83 µg/mL)

Question: And the LD50 [4]?
Answer: > 4000 mg/kg

Question: And the LD50 [5]?
Answer: > 2000 mg/kg

Question: What about the “diameter of the inhibition zone (DIZ)” value (Candida albicans [3]) of the same compound?
Answer: 25 mm

Question: And the MIC50 (Saccharomyces cerevisiae)?
Answer: 19.5 µM (≈ 8.09 µg/mL)

Question: Which results are given for COc1cc(I)nc(NC(=O)NS(=O)(=O)c2ccccc2C(=O)OCCO)n1?
Answer: Ki ([1]; read-out: Ki): 0.015 µM; MIC50 (Candida albicans [2]): > 25 µM; MIC90 (Candida albicans [2]): > 25 µM

Question: What does the source list for COc1cc(I)nc(NC(=O)NS(=O)(=O)c2ccccc2C(=O)OCCO[Si](C)(C)C(C)(C)C)n1?
Answer: Ki ([1]; read-out: Ki): 0.013 µM; MIC50 (Candida albicans [2]): > 25 µM; MIC90 (Candida albicans [2]): > 25 µM

Question: What does the source list for CCOc1ccccc1OS(=O)(=O)NC(=O)Nc1nc(OC)cc(OC)n1 [ETHOXYSULFURON]?
Answer: Ki ([1]; read-out: Ki): 0.02 µM; MIC50 (Candida albicans [2]): 2 µM (≈ 0.797 µg/mL); diameter of the inhibition zone (DIZ) (Candida albicans [3]): 30 mm; MIC50 (Saccharomyces cerevisiae): 13 µM (≈ 5.18 µg/mL)

Question: What does the source list for COc1cc(Cl)nc(NC(=O)NS(=O)(=O)c2ccccc2C(=O)OCCI)n1?
Answer: Ki ([1]; read-out: Ki): 1.2 µM; MIC50 (Candida albicans [2]): > 25 µM; MIC90 (Candida albicans [2]): > 25 µM

Question: Which results are given for CCOc1nc(NC)nc(NC(=O)NS(=O)(=O)c2ccccc2C(=O)OC)n1 [ETHAMETSULFURON METHYL]?
Answer: Ki ([1]; read-out: Ki): 0.656 µM; MIC50 (Candida albicans [2]): inactive; MIC50 (Saccharomyces cerevisiae): inactive

Question: For COc1cc(Cl)nc(NC(=O)NS(=O)(=O)c2ccccc2C(=O)OCCCl)n1, which Ki ([1]; read-out: Ki) is on record?
Answer: 0.062 µM

Question: What about the MIC50 (Candida albicans [2]) of the same compound?
Answer: 15 µM (≈ 6.74 µg/mL)

Question: And the MIC90 (Candida albicans [2])?
Answer: > 25 µM

Question: With CCOC(=O)c1ccccc1S(=O)(=O)NC(=O)Nc1nc(Br)cc(OC)n1 as the compound, how does the Ki ([1]; read-out: Ki) read?
Answer: 0.0041 µM

Question: What about the MIC50 (Candida albicans [2]) of the same compound?
Answer: 0.7 µM (≈ 0.321 µg/mL)

Question: And the MIC90 (Candida albicans [2])?
Answer: 1.56 µM (≈ 0.716 µg/mL)

Question: With COc1cc(Cl)nc(NC(=O)NS(=O)(=O)c2ccccc2C(=O)OCCO[Si](C)(C)C(C)(C)C)n1 as the compound, how does the Ki [1] read?
Answer: Not Active

Question: And the MIC50 (Candida albicans [2])?
Answer: > 25 µM

Question: And the MIC90 (Candida albicans [2])?
Answer: > 25 µM

Question: For COC(=O)c1ccccc1CS(=O)(=O)NC(=O)Nc1nc(OC)cc(OC)n1 [BENSULFURON METHYL], which Ki ([1]; read-out: Ki) is on record?
Answer: 0.031 µM

Question: And the MIC50 (Candida albicans [2])?
Answer: 62 µM (≈ 25.4 µg/mL)

Question: And the MIC50 (Saccharomyces cerevisiae)?
Answer: 20.8 µM (≈ 8.54 µg/mL)

Question: For OC(Cn1cncn1)(Cn1cncn1)c1ccc(F)cc1F [FLUCONAZOLE], which MIC50 (Candida albicans [6]) is on record?
Answer: 0.93 µg/mL (≈ 3.04 µM)
